According to publication PMC5689172 (Biochemistry and Biophysics Reports, 2016):
Values after ≈ are worked out from the molar mass of the structure shown. Like-named read-outs stand apart in the source and are kept apart here.

Key:
M. luteus ATCC 10240 = experiment: Antimicrobial activity, agar dilution method; format: cell-based; conditions: Micrococcus luteus, ATCC10240
Procedure, shortened: (§1)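 Test compound in DMSO, mixed with Mueller–Hinton broth, two-fold serially diluted, and incorporated into MH agar at final 0.25–256 μg/mL. Agar with 0.5% DMSO served as reagent control. Organisms were grown overnight in MH broth at 37 °C, diluted in normal saline to 0.5 McFarland (1.5×10⁸ CFU/mL), and inoculated onto plates. Plates were incubated at 37 °C for 24–48 h, then MIC was recorded.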

[1] = test system: S. putrefaciens ATCC 8071; experiment: Antimicrobial activity, agar dilution method; format: cell-based; conditions: Shewanella putrefaciens, ATCC8071
Procedure, shortened: as §1

B. subtilis ATCC 6633 = experiment: Antimicrobial activity, agar dilution method; format: cell-based; conditions: Bacillus subtilis, ATCC6633
Procedure, shortened: as §1

[2] = test system: S. epidermidis ATCC 12228; experiment: Antimicrobial activity, agar dilution method; format: cell-based; conditions: Staphylococcus epidermidis, ATCC12228
Procedure, shortened: as §1

S. cerevisiae ATCC 2601 = experiment: Antimicrobial activity, agar dilution method; format: cell-based; conditions: Saccharomyces cerevisiae, ATCC2601
Procedure, shortened: as §1

P. shigelloides = experiment: Antimicrobial activity, agar dilution method; format: cell-based; conditions: Plesiomonas shigelloides
B. cereus = experiment: Antimicrobial activity, agar dilution method; format: cell-based; conditions: Bacillus cereus
Procedure, shortened: as §1

P. aeruginosa ATCC 27853 = experiment: Antimicrobial activity, agar dilution method; format: cell-based, Pseudomonas aeruginosa
Procedure, shortened: as §1

E. faecalis ATCC 29212 = experiment: Antimicrobial activity, agar dilution method; format: cell-based; conditions: Enterococcus faecalis, ATCC29212
Procedure, shortened: as §1

S. dysenteriae = experiment: Antimicrobial activity, agar dilution method; format: cell-based; conditions: Shigella dysenteriae
Procedure, shortened: as §1

A. hydrophila = experiment: Antimicrobial activity, agar dilution method; format: cell-based; conditions: Aeromonas hydrophila
Procedure, shortened: as §1

M. morganii = experiment: Antimicrobial activity, agar dilution method; format: cell-based; conditions: Morganella morganii
Procedure, shortened: as §1

S. aureus ATCC 25923 = experiment: Antimicrobial activity, agar dilution method; format: cell-based; conditions: Staphylococcus aureus, ATCC25923
Procedure, shortened: as §1

E. faecalis ATCC 33186 = experiment: Antimicrobial activity, agar dilution method; format: cell-based; conditions: Enterococcus faecalis, ATCC33186
Procedure, shortened: as §1

Gram-positive bacteria = experiment: Antimicrobial activity, agar dilution method, summarised over the group; format: cell-based
Procedure, shortened: as §1

[3] = test system: S. Typhimurium ATCC 13311; experiment: Antimicrobial activity, agar dilution method; format: cell-based; conditions: Salmonella enterica, ATCC13311|TYPHIMURIUM
Procedure, shortened: as §1

[4] = test system: K. pneumoniae ATCC 700603; experiment: Antimicrobial activity, agar dilution method; format: cell-based; conditions: Klebsiella pneumoniae, ATCC700603
Procedure, shortened: as §1

E. coli ATCC 25922 = experiment: Antimicrobial activity, agar dilution method; format: cell-based; conditions: Escherichia coli, ATCC25922
Procedure, shortened: as §1

[5] = test system: S. Choleraesuis ATCC 10708; experiment: Antimicrobial activity, agar dilution method; format: cell-based; conditions: Salmonella enterica, ATCC10708|CHOLERAESUIS
Procedure, shortened: as §1

[6] = test system: C. diphtheriae NCTC 10356; experiment: Antimicrobial activity, agar dilution method; format: cell-based; conditions: Corynebacterium diphtheriae, NCTC10356
Procedure, shortened: as §1

S. marcescens ATCC 8100 = experiment: Antimicrobial activity, agar dilution method; format: cell-based; conditions: Serratia marcescens, ATCC8100
Procedure, shortened: as §1

L. monocytogenes = experiment: Antimicrobial activity, agar dilution method; format: cell-based; conditions: Listeria monocytogenes
Procedure, shortened: as §1

Cytotoxicity, MTT assay = format: cell-based; conditions: human, MRC-5 cells (normal embryonic lung cell line)
S. aureus ATCC 29213 = experiment: Antimicrobial activity, agar dilution method; format: cell-based; conditions: Staphylococcus aureus, ATCC29213
Procedure, shortened: as §1

C. freundii = experiment: Antimicrobial activity, agar dilution method; format: cell-based; conditions: Citrobacter freundii
Procedure, shortened: as §1

[7] = test system: A. xylosoxidans ATCC 27061; experiment: Antimicrobial activity, agar dilution method; format: cell-based; conditions: Achromobacter xylosoxidans, ATCC27061
Procedure, shortened: as §1

S. Enteritidis = experiment: Antimicrobial activity, agar dilution method; format: cell-based; conditions: Salmonella enterica
Procedure, shortened: as §1

[8] = Antioxidant activity, DPPH radical scavenging assay; format: biochemical; conditions: read-out: RSA IC50, 30 min, 517 nm
Procedure, shortened: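 Sample solution (test compound, 1 mg/mL in DMSO) was mixed with 0.1 mM DPPH in methanol and kept 30 min in the dark. Absorbance was read at 517 nm. Radical scavenging activity (%) = [1 − Abs(sample)/Abs(control)] × 100. α-Tocopherol was the positive control.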

C. albicans ATCC 90028 = experiment: Antimicrobial activity, agar dilution method; format: cell-based; conditions: Candida albicans, ATCC90028
Procedure, shortened: as §1

P. stutzeri ATCC 17587 = experiment: Antimicrobial activity, agar dilution method; format: cell-based, Pseudomonas stutzeri; conditions: Stutzerimonas stutzeri, ATCC17587
Procedure, shortened: as §1

MRC-5 cell line = conditions: read-out: Cytotoxicity IC50; MRC-5 cells, MTT; cited from earlier work
[9] = read-out: SOD (superoxide dismutase) activity IC50; cited from earlier work
[10] = test system: twenty-seven strains of microorganisms; format: cell-based; conditions: Saccharomyces cerevisiae
Procedure, shortened: as §1

Gram-negative bacteria = experiment: Antimicrobial activity, agar dilution method, summarised over the group; format: cell-based
Procedure, shortened: as §1

[11] = Pseudomonas aeruginosa, ATCC27853

SMILES: Oc1ccc(Cl)c2cccnc12 [Cloxyquin (3), cloxyquin]
- MIC (M. luteus ATCC 10240): 22.3 µM (≈ 4 µg/mL)
- MIC [1]: 178 µM (≈ 32 µg/mL)
- MIC (B. subtilis ATCC 6633): 22.3 µM (≈ 4 µg/mL)
- MIC [2]: 22.3 µM (≈ 4 µg/mL)
- MIC (S. cerevisiae ATCC 2601): 89.1 µM (≈ 16 µg/mL)
- MIC (P. shigelloides; P. shigelloides, agar dilution): 11.1 µM (≈ 2 µg/mL)
- MIC (B. cereus): 44.5 µM (≈ 8 µg/mL)
- MIC (P. aeruginosa ATCC 27853; [11]): > 1430 µM
- MIC (E. faecalis ATCC 29212): 89.1 µM (≈ 16 µg/mL)
- MIC (S. dysenteriae): 178 µM (≈ 32 µg/mL)
- MIC (A. hydrophila): 44.5 µM (≈ 8 µg/mL)
- MIC (M. morganii): 178 µM (≈ 32 µg/mL)
- MIC (S. aureus ATCC 25923): 89.1 µM (≈ 16 µg/mL)
- MIC (E. faecalis ATCC 33186): 89.1 µM (≈ 16 µg/mL)
- MIC (Gram-positive bacteria): 5.57 to 89.1 µM (≈ 1 to 16 µg/mL)
- MIC [3]: 178 µM (≈ 32 µg/mL)
- MIC [4]: 713 µM (≈ 128 µg/mL)
- MIC (E. coli ATCC 25922): 89.1 µM (≈ 16 µg/mL)
- MIC [5]: 713 µM (≈ 128 µg/mL)
- MIC [6]: 22.3 µM (≈ 4 µg/mL)
- MIC (S. marcescens ATCC 8100): 89.1 µM (≈ 16 µg/mL)
- MIC (L. monocytogenes): 5.57 µM (≈ 1 µg/mL)
- IC50 at 48 h (Cytotoxicity, MTT assay): 81.7 ± 0.96 µM
- MIC (S. aureus ATCC 29213): 89.1 µM (≈ 16 µg/mL)
- MIC (C. freundii): 178 µM (≈ 32 µg/mL)
- MIC [7]: 89.1 µM (≈ 16 µg/mL)
- MIC (S. Enteritidis): 178 µM (≈ 32 µg/mL)
- IC50 [8]: 1050 µM
- MIC (C. albicans ATCC 90028): 178 µM (≈ 32 µg/mL)
- MIC (P. stutzeri ATCC 17587): 178 µM (≈ 32 µg/mL)

SMILES: COc1cccc2c1C(=O)c1c(O)c3c(c(O)c1C2=O)C[C@@](O)(C(=O)CO)C[C@@H]3O[C@H]1C[C@H](N)[C@H](O)[C@H](C)O1 [Doxorubicin]
- IC50 at 48 h (Cytotoxicity, MTT assay): 0.62 ± 0.03 µM

SMILES: Oc1cccc2cccnc12 [8HQ (1), 8-Hydroxyquinoline]
- MIC (M. luteus ATCC 10240): 13.8 µM (≈ 2 µg/mL)
- MIC [1]: 220 µM (≈ 32 µg/mL)
- MIC (B. subtilis ATCC 6633): 6.89 µM (≈ 1 µg/mL)
- MIC [2]: 6.89 µM (≈ 1 µg/mL)
- MIC (S. cerevisiae ATCC 2601): 13.8 µM (≈ 2 µg/mL)
- MIC (P. shigelloides): 13.8 µM (≈ 2 µg/mL)
- MIC (B. cereus): 13.8 µM (≈ 2 µg/mL)
- MIC (P. aeruginosa ATCC 27853; P. aeruginosa ATCC 27853, agar dilution): >1763.57 µM
- MIC (P. aeruginosa ATCC 27853; [11]): > 1760 µM
- MIC (E. faecalis ATCC 29212): 13.8 µM (≈ 2 µg/mL)
- IC50 (MRC-5 cell line): 6.27 µM
- MIC (S. dysenteriae): 220 µM (≈ 32 µg/mL)
- MIC (A. hydrophila): 110 µM (≈ 16 µg/mL)
- MIC (M. morganii): 882 µM (≈ 128 µg/mL)
- MIC (S. aureus ATCC 25923): 6.89 µM (≈ 1 µg/mL)
- MIC (E. faecalis ATCC 33186): 13.8 µM (≈ 2 µg/mL)
- MIC (Gram-positive bacteria): 3.44 to 13.8 µM (≈ 0.499 to 2 µg/mL)
- IC50 [9]: 91.8 µM
- MIC [3]: 220 µM (≈ 32 µg/mL)
- MIC [4]: 882 µM (≈ 128 µg/mL)
- MIC [10]: 3.44 to 13.8 µM (≈ 0.499 to 2 µg/mL)
- MIC (E. coli ATCC 25922): 220 µM (≈ 32 µg/mL)
- MIC (Gram-negative bacteria): 110 to 882 µM (≈ 16 to 128 µg/mL)
- MIC (Gram-negative bacteria; [11]): 13.8 to 882 µM (≈ 2 to 128 µg/mL)
- MIC [5]: 882 µM (≈ 128 µg/mL)
- MIC [6]: 13.8 µM (≈ 2 µg/mL)
- MIC (S. marcescens ATCC 8100): 220 µM (≈ 32 µg/mL)
- MIC (L. monocytogenes): 3.44 µM (≈ 0.499 µg/mL)
- MIC (S. aureus ATCC 29213): 6.89 µM (≈ 1 µg/mL)
- MIC (C. freundii): 220 µM (≈ 32 µg/mL)
- MIC [7]: 55.1 µM (≈ 8 µg/mL)
- MIC (S. Enteritidis): 882 µM (≈ 128 µg/mL)
- IC50 [8]: 615 µM
- MIC (C. albicans ATCC 90028): 13.8 µM (≈ 2 µg/mL)
- MIC (P. stutzeri ATCC 17587): 220 µM (≈ 32 µg/mL)

SMILES: Cc1c(C)c2c(c(C)c1O)CC[C@@](C)(CCC[C@H](C)CCC[C@H](C)CCCC(C)C)O2 [α-tocopherol, α-Tocopherol]
- IC50 [8]: 13.5 µM
